{
  "source": "paper PMC11742495",
  "about": "(Breast Cancer Research : BCR, 2025)",
  "key": {"[1]": {"target": "T1, Y537S ERα-SRC3 interaction (Homo sapiens, UniProt P03372, Y537S)", "T1 sequence (P03372 1-595 Y537S)": "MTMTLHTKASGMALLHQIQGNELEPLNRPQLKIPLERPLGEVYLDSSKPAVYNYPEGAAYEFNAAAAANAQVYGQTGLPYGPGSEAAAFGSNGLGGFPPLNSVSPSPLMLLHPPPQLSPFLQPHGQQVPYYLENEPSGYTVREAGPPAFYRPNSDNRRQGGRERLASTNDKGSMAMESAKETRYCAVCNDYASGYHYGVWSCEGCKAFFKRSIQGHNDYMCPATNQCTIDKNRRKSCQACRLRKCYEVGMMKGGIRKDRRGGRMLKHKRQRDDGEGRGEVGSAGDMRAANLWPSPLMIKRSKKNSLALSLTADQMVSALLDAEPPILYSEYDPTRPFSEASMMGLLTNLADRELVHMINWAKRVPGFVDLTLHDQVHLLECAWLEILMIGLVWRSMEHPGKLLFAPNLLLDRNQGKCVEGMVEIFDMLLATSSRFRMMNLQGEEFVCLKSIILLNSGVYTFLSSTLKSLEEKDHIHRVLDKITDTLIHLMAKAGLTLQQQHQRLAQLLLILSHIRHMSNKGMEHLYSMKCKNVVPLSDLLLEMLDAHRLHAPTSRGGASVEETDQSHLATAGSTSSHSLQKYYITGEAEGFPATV", "assay": "cell-based", "type": "cell-based", "conditions": "for IC50: 1 nM E2, 48 h"}, "endometrium": {"system": "endometrium", "assay": "Uterine SERM agonist study", "type": "in vivo, BALB/c mice", "conditions": "ovariectomized mice, three days of treatment, with and without E2", "outline": "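Adult ovariectomized BALB/c mice were randomized to 8 groups and dosed once daily for 3 consecutive days. Treatments: vehicle (0.2% Tween 80/0.5% CMC); E2 (0.1 mL of 0.1 µg/mL in 95% cottonseed oil/5% ethanol); test compound 50 mg/kg orally; reference SERM 50 mg/kg in vehicle; reference SERD 25 mg/kg in cottonseed oil/ethanol. Each active arm was run ± E2. Uteri were weighed, formalin-fixed, embedded and H&E-stained.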"}, "WT ERα-SRC3 interaction": {"target": "T2, WT ERα-SRC3 interaction (Homo sapiens, UniProt P03372)", "T2 sequence (P03372 1-595)": "T1 sequence (P03372 1-595 Y537S) with S537Y", "assay": "cell-based", "conditions": "1 nM E2, 48 h"}, "[2]": {"system": "heterozygous, luciferase-tagged Y537S ESR1 MCF7 xenograft", "assay": "Comparative murine xenograft study T6I-29-1A vs ICI", "type": "in vivo, NOD/SCID mice"}, "[3]": {"conditions": "cited from earlier work"}, "[4]": {"conditions": "difference between WT-SRC3 and Y537S-SRC3"}, "[5]": {"conditions": "25 mg/kg, T6I-29-1A IP five times per week, ICI SC once per week, vs vehicle"}},
  "note": "Residue numbers refer to the chain shown, from its start. Like-named read-outs stand apart in the source and are kept apart here.",
  "data": [
    {"smiles": "C[C@@H]1Cc2c(ccc3[nH]ncc23)[C@@H](c2ccc(NC3CN(CCCF)C3)cn2)N1CC(F)(F)F", "note": "[Cam, camizestrant]", "values": [
      {"measurement": "ΔIC50", "setting": "[1]", "value": 44.67}
    ]},
    {"smiles": "CC/C(=C(\\c1ccc(O)cc1)c1ccc(OCCN(C)C)cc1)c1ccccc1", "note": "[Compound 4OHT, 4-hydroxytamoxifen]", "values": [
      {"measurement": "endometrium thickness", "setting": "endometrium", "value": "significantly increased width"}
    ]},
    {"smiles": "C[C@@H]1Cc2c([nH]c3ccccc23)[C@@H](c2c(F)cc(NC3CN(CCCF)C3)cc2F)N1CC(F)(F)CO", "note": "[Gir, giredestrant]", "values": [
      {"measurement": "IC50", "setting": "WT ERα-SRC3 interaction; WT-SRC3 IC50 ± StDev", "value": "0.68 ± 0.25", "unit": "nM"},
      {"measurement": "IC50", "setting": "WT ERα-SRC3 interaction; WT-SRC3 Log(IC50) ± StDev", "value": 0.676, "unit": "nM"},
      {"measurement": "IC50", "setting": "[1]; Y537S-SRC3 IC50 ± StDev", "value": "47.6 ± 11.4", "unit": "nM"},
      {"measurement": "IC50", "setting": "[1]; Y537S-SRC3 Log(IC50) ± StDev", "value": 47.9, "unit": "nM"},
      {"measurement": "ΔIC50", "setting": "[1]; [4]", "value": 46.95}
    ]},
    {"smiles": "C[C@]12CC[C@@H]3c4ccc(O)cc4C[C@@H](CCCCCCCCC[S+]([O-])CCCC(F)(F)C(F)(F)F)[C@H]3[C@@H]1CC[C@@H]2O", "note": "(stereo partly shown) [ICI, fulvestrant]", "values": [
      {"measurement": "tumor bioluminescent signal (IVIS) vs vehicle", "setting": "[2]; 25 mg/kg SC once per week", "value": "no significant difference in bioluminescent signal"},
      {"measurement": "final uterine weights", "setting": "[2]; 25 mg/kg, T6I-29-1A IP five times per week, ICI SC once per week", "value": "significantly decreased final uterine weights"},
      {"measurement": "survival", "setting": "[2]; [5]", "value": "significantly prolonged"},
      {"measurement": "tumor growth (digital caliper)", "setting": "[2]; [5]", "value": "significantly blunted tumor growth"},
      {"measurement": "ER target gene expression in tumors (RT-qPCR)", "setting": "[2]; no significance noted", "value": "heightened"},
      {"measurement": "endometrium thickness", "setting": "endometrium", "value": "diminished the thickness"}
    ]},
    {"smiles": "Oc1ccc2c(c1)CC[C@H](c1ccccc1)[C@@H]2c1ccc(OCCN2CCCC2)cc1", "note": "[Laso, lasofoxifene]", "values": [
      {"measurement": "ΔIC50", "setting": "[1]; [4]", "value": 9.59}
    ]},
    {"smiles": "CCNCCc1ccc(CN(CC)c2cc(OC)ccc2[C@@H]2CCc3cc(O)ccc3C2)cc1", "note": "[Rad1901, elacestrant]", "values": [
      {"measurement": "ΔIC50", "setting": "[1]; [4]", "value": 3560.03}
    ]},
    {"smiles": "CC/C(=C(\\c1ccccc1)c1ccc(OCCN(C)C)cc1)c1ccccc1", "note": "[tamoxifen]", "values": [
      {"measurement": "protein binding", "setting": "[3]", "value": "greater than 98%"}
    ]}
  ]
}
